From article PMC3280409 (Analytical and Bioanalytical Chemistry, 2012)
Where a name gives a salt, the structure may show the parent alone. d = 2'-deoxy (DNA); r = 2'-OH (RNA)

B1: MBNL1-FL: full length recombinant MBNL1 protein (protein, UniProt Q9NR56 1-388, looked up)
chain: MAVSVTPIRDTKWLTLEVCREFQRGTCSRPDTECKFAHPSKSCQVENGRVIACFDSLKGRCSRENCKYLHPPPHLKTQLEINGRNNLIQQKNMAMLAQQMQLANAMMPGAPLQPVPMFSVAPSLATNASAAAFNPYLGPVSPSLVPAEILPTAPMLVTGNPGVPVPAAAAAAAQKLMRTDRLEVCREYQRGNCNRGENDCRFAHPADSTMIDTNDNTVTVCMDYIKGRCSREKCKYFHPPAHLQAKIKAAQYQVNQAAAAQAAATAAAMTQSAVKSLKRPLEATFDLGIPQAVLPPLPKRPALEKTNGATAVFNTGIFQYQQALANMQLQQHTAFLPPVPMVHGATPATVSAATTSATSVPFAATATANQIPIISAEHLTSHKYVTQM
modifications: full-length

Experiments:
[1] = molecular target: MBNL1-His6/Biot-(CUG)12 binding; assay: HTRF binding assay of MBNL1-His6 and Biot-; conditions: for IC50: read-out: IC50 (μM) HTRF, hit confirmation, 12-point 1:3 titration, 0.3 nM – 57.5 μM, 1536-well, duplicates
Outline: (§1)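 Recombinant MBNL1-His6 (IPTG-induced, Ni-agarose purified, desalted, purity-corrected by SYPRO-stained gel) at 20 nM with 20 nM Biot-(CUG)12. Read after 60 min at room temperature, in duplicate points. IC50 from dose-response inhibition fits of three independent experiments.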

(CAG)20 RNA = assay: RNA degradation assay; type: biochemical; conditions: 30 min, assay buffer, 37°C, varying compound concentrations (NF449 up to 800 μM)
Outline: (§2)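 5′-32P-labelled RNA was gel-purified, denatured at 85°C for 1 min and slow-cooled to 37°C. At 100 pM it was incubated with varying test compound concentrations in Tris-HCl pH 8.0/NaCl/KCl/MgCl2 assay buffer for 30 min at 37°C. The reaction was stopped with 7.5 M urea/20 mM EDTA and analysed on denaturing 12% PAGE.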

(CUG)20 RNA = assay: RNA degradation assay; type: biochemical; conditions: 30 min, assay buffer, 37°C, varying compound concentrations (NF449 up to 800 μM)
Outline: as §2

[2] = tested on: MBNL1-His6/Biot-(CUG)12 binding; assay: AlphaScreen binding assay of MBNL1-His6 and Biot-; conditions: 1536-well format, 4 ul final volume
Outline: as §1

(CUG)109 transcript = assay: Filter binding assay of MBNL1 constructs to; conditions: read-out: KD, (CUG)109 binding affinity
Outline: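 5′-32P-labelled RNA was denatured at 85°C for 1 min and slow-cooled to 37°C in Tris-HCl pH 8.0/NaCl/KCl/MgCl2 assay buffer. It was incubated with full-length or truncated recombinant MBNL1 for 30 min at 37°C, then captured on a nitrocellulose/Hybond N+ sandwich by slot-blot. Kd came from a one-site binding model over three independent experiments.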

Molecule	IC50 [1] [µM]	further results
CC(O)C(C)OC(=O)[C@@H]1C[C@@H]2c3cccc4c3c(cn4C(C)C)C[C@H]2N(C)C1 (some centres unmarked) [LY-53,857 maleate]	38	
CN1C[C@H](CNC(=O)OCc2ccccc2)C[C@@H]2c3cccc4c3c(cn4C)C[C@H]21 [Metergoline]	52	
O=C(Nc1cc(C(=O)Nc2ccc(S(=O)(=O)O)cc2S(=O)(=O)O)cc(C(=O)Nc2ccc(S(=O)(=O)O)cc2S(=O)(=O)O)c1)Nc1cc(C(=O)Nc2ccc(S(=O)(=O)O)cc2S(=O)(=O)O)cc(C(=O)Nc2ccc(S(=O)(=O)O)cc2S(=O)(=O)O)c1 [NF449 octasodium salt]	31	
CCCN1C[C@H](CSC)C[C@@H]2c3cccc4[nH]cc(c34)C[C@H]21 [Pergolide methanesulfonate]	24.8	
Cn1ccc2cc(NC(=O)Nc3cccnc3)ccc21 [SB 200646 HCl]	55.7	
Cl.Cl.Oc1ccc2c3c1O[C@H]1c4[nH]c5c(c4C[C@@]4(O)[C@@H](C2)N(CC2CC2)CC[C@]314)C[C@@]1(O)[C@H]2Cc3ccc(O)c4c3[C@@]1(CCN2CC1CC1)[C@H]5O4 [nor-Binaltorphimine dihydrochloride]	21.9	RNA degradation of (CAG)20 ((CAG)20 RNA): significant RNA degradation; RNA degradation of (CUG)20 ((CUG)20 RNA): significant RNA degradation
ssCAG-21: unlabeled mixed RNA/DNA oligo, sequence 5′-rUrArGrCrArGrCrArGrCrArGrCrArGrCrArGrCTT; positive control competitive inhibitor (UAGCAGCAGCAGCAGCAGCTT; sugars from the 5' end r19 d2, backbone not given here)		IC50 of inhibition of MBNL1-(CUG)12 binding, AlphaScreen [2]: comparable to those obtained from the 384-well assays; IC50 of inhibition of MBNL1-(CUG)12 binding, HTRF ([1]; 1536-well format, 4 ul final volume): comparable to those obtained from the 384-well assays
B1		Kd ((CUG)109 transcript): 0.00692 ± 0.00078 µM
